Tests used:
Rhizoctonia solani [1] = assay: Fungicidal activity against Rhizoctonia solani assessed as inhibition of mycelial growth after 24 to 48 hr by agar dilution method; format: functional, organism-based
Summary of the method: (§1)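 Agar dilution on potato dextrose agar. Test compounds were serially diluted in DMSO containing 10% Tween 20, and 0.1 mL of each dilution went into a petri dish with 10 mL of agar medium, which was then solidified. IC50 was taken as the concentration giving 50% inhibition.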

Pyricularia oryzae [2] = assay: Fungicidal activity against Magnaporthe oryzae assessed as inhibition of mycelial growth after 24 to 48 hr by agar dilution method; format: functional, organism-based; summary of the method: as §1
Pyricularia oryzae [3] = assay: Antifungal activity against Magnaporthe oryzae infected compound pre-treated rice seedlings through submerged application assessed as concentration required to prevent rice blast disease development measured per 10 acres after 7 days under greenhouse condition; format: functional
Rhizoctonia solani [4] = assay: Antifungal activity against Rhizoctonia solani infected compound pre-treated rice seedlings through submerged application assessed as concentration required to prevent rice sheath blight disease development measured per 10 acres after 7 days under greenhouse condition; format: functional

SMILES: C[Si](C)(C)C[C@](O)(Cn1cncn1)c1ccc(F)cc1
- IC50 (Rhizoctonia solani [1]): 0.016 ppm
- IC50 (Pyricularia oryzae [2]): 0.95 ppm
- Activity (Pyricularia oryzae [3]): 100 g
- Activity (Rhizoctonia solani [4]): 25 g

SMILES: C[Si](C)(C)CC(O)(Cn1cncn1)c1ccc(F)cc1 (racemic) [SIMECONAZOLE]
- IC50 (Rhizoctonia solani [1]): 0.042 ppm
- IC50 (Pyricularia oryzae [2]): 1.25 ppm
- Activity (Pyricularia oryzae [3]): 100 g
- Activity (Rhizoctonia solani [4]): 25 g

SMILES: C[Si](C)(C)C[C@@](O)(Cn1cncn1)c1ccc(F)cc1
- IC50 (Rhizoctonia solani [1]): 0.54 ppm
- IC50 (Pyricularia oryzae [2]): 33.5 ppm
- Activity (Pyricularia oryzae [3]): >100 g
- Activity (Rhizoctonia solani [4]): >100 g
